Screening data from PubChem BioAssay.
Rows were chosen to be rich in hits. Some 2.3% of all compounds tested hit in one or more screens of this group.
TRPC6 inhibitor: mouse TRPC6 channel inhibition | HEK293-TRPC6, membrane potential dye, ACh-evoked depolarization; hits give low values | B-score at 10 µM | 310,000 tested, 1.1% active;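 active = B-score under library mean minus 3 SD, initial fluorescence not abnormally high, positive integrated signal ratio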;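 note: B-score derived from integrated fluorescence ratio over the kinetic read; more negative B-score means stronger inhibition of depolarization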
TRPC4 inh: TRPC4 (mouse) channel inhibition. B-score at 10 µM. HEK293 TRPC4beta/mu-opioid, DAMGO-evoked Fluo4 calcium flux; hits give low values. 300,000 tested, 0.39% active. Q9QUQ5;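 active = B-score over 3 SD under the library average, no early fluorescence shift, positive overall ratio signal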
Target sequence (Q9QUQ5 whole entry, looked up): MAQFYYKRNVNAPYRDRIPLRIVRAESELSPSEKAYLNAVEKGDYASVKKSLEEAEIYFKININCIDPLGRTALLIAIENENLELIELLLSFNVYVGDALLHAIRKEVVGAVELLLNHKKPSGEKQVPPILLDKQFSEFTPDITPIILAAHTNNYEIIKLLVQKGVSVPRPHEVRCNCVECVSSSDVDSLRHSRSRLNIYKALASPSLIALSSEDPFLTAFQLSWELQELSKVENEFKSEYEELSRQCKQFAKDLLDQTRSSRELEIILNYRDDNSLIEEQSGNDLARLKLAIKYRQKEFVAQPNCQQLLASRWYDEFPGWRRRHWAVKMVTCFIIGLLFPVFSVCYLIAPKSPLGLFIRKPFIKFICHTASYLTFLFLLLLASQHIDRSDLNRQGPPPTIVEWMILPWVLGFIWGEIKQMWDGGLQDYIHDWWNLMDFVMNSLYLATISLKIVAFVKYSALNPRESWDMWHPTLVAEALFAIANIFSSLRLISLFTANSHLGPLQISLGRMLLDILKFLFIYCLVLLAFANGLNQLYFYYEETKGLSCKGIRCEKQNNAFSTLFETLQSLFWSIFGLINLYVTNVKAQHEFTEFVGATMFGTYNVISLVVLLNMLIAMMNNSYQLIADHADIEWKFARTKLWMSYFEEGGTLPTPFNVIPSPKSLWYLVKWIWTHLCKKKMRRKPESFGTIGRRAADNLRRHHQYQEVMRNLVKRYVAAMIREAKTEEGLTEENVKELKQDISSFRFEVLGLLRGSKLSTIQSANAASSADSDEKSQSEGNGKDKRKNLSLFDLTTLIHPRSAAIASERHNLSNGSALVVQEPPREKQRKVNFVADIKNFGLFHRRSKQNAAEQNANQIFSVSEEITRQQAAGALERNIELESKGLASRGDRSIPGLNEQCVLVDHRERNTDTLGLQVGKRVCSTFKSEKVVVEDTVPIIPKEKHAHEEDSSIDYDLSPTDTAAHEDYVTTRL
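Test system – stable TRPC4beta/mu-opioid receptor HEK293 cells · Probe or stimulus – DAMGO, a submaximal dose followed by a maximal one · Dosing – one concentration per compound · Signal – Fluo4 calcium fluorescence by kinetic imaging, 5 s 1 Hz baseline · Evaluation – per-well B score of integrated baseline-normalized Fluo4 ratio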
TRPC4 agonist: TRPC4 (mouse) channel activation. Q9QUQ5. HEK293 TRPC4beta/mu-opioid, Fluo4 calcium fluorescence; hits give high values. B-score at 10 µM. 310,000 tested, 0.49% active;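 active = B-score above 5 SD of library B-scores, and initial fluorescence ratio not above library mean plus 5 SD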;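 note: positive B-score marks a calcium rise read as TRPC4 activation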
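Incubation: 45 min room-temperature Fluo4 loading, 110 s read / System: HEK293 cells stably co-expressing mouse TRPC4beta and mu-opioid receptor / Signal: Fluo4 fluorescence, kinetic / Control set: buffer (low) and maximal DAMGO (high) / Measure: integrated baseline-normalised fluorescence ratio, converted to per-well B score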
TRPC4 PAM: allosteric potentiators of mouse TRPC4 channel; Q9QUQ5; HEK293 TRPC4beta/mu-opioid, DAMGO EC20, Fluo-4 Ca2+ flux; hits give high values; B-score at 10 µM; 310,000 tested, 0.42% active; AID 2227;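 active = B-score of calcium response area above 5 SD of library B-scores, with initial fluorescence ratio within 5 SD of library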
TRPC6 activator: mouse TRPC6 channel activation. Q61143. HEK293-TRPC6 membrane potential dye fluorescence; hits give high values. B-score at 10 µM. 310,000 tested, 0.13% active. AID 2550;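 active = B-score of the integrated fluorescence ratio above library mean plus 3 SD, and starting fluorescence ratio within library mean plus 5 SD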;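 note: higher score means more depolarization so channel activation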
TRPC4 spec 2: mouse TRPC4 off-target activity of TRPC6 inhibitors, second screen; shares compounds with TRPC6 inhibitor; 920 tested, 42% active; AID 2776; inhibition, % at 10 µM; HEK293 TRPC4/MOR, membrane potential dye fluorescence; channel activated by saturating DAMGO dose;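 active = compounds whose fluorescence signal differed from control wells by over 3 SD, either direction, in both duplicate plates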
TRPC4 spec: mouse TRPC4 off-target activity of TRPC6 inhibitors | AID 2777 | HEK293 TRPC4/mu-opioid, membrane potential fluorescence | 920 tested, 61% active | activity change, negative = inhibition, % at 10 µM | shares compounds with TRPC6 inhibitor;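 active = rise or fall in signal beyond 3 SD of buffer-only wells in both replicate plates, either sign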;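 note: integrated kinetic ratio of fluorescence range over baseline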
HEK293 MPD ctr 2-1: second check of TRPC6 inhibitor effects in parental HEK293 cells. parental HEK293 membrane potential dye fluorescence; maximal acetylcholine challenge after compound addition. shares compounds with TRPC6 inhibitor. AID 2779. 920 tested, 31% active. signal change vs control, % at 10 µM;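 active = membrane potential signal moving either way by over 3 SD of the maximum-effect control, in both duplicate plates, meaning non-specific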
HEK293 MPD ctr-1: checks TRPC6 inhibitor effects in parental HEK293 cells. shares compounds with TRPC6 inhibitor. parental HEK293 membrane potential dye fluorescence. membrane potential signal change, % at 10 µM. 920 tested, 60% active;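 active = membrane potential signal shifting up or down by more than 3 SD of buffer-only wells, on both duplicate plates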
HEK293 MPD ctr-2: parental HEK293 nonspecific activity of TRPC6 modulators; shares compounds with TRPC6 inhibitor; membrane potential dye fluorescence; membrane potential signal change, % at 10 µM; 2,400 tested, 51% active; AID 488924;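 active = membrane potential signal moves up or down beyond 5 SD from buffer-only wells, on both duplicate plates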
HEK293 MPD ctr 2-2: second check of TRPC6 modulator effects in parental HEK293 cells; shares compounds with TRPC6 inhibitor; membrane potential dye fluorescence; after compound, maximal acetylcholine stimulation; inhibition, % at 10 µM; 2,400 tested, 14% active;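 active = membrane potential signal drops by more than 5 SD from the mean control signal, in both duplicate plates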
TRPC4 ctr mod: selectivity of TRPC6 modulators against mouse TRPC4 | 2,400 tested, 69% active | percent change from control (negative = decrease, positive = increase), % at 10 µM | shares compounds with TRPC6 inhibitor | HEK293 TRPC4/mu-opioid, membrane potential fluorescence | AID 488927;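 active = membrane potential signal moved up or down beyond 5 SD of buffer control wells, in both duplicate plates, actives on both sides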
TRPC4/MOR inh 2: second selectivity test of TRPC6 modulators against mouse TRPC4. shares compounds with TRPC6 inhibitor. HEK293 TRPC4/mu-opioid, membrane potential dye fluorescence; stimulated with maximal-effect DAMGO. inhibition, % at 10 µM. 2,400 tested, 55% active. AID 488928;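 active = drop in membrane potential signal beyond 5 SD of the control wells in both duplicate plates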;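 note: TRPC4 counter screen for TRPC6 hits run under conditions tuned for TRPC6 not TRPC4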
TRPC6 inh conf: mouse TRPC6 inhibitor confirmation; shares compounds with TRPC6 inhibitor; HEK293-TRPC6, membrane potential dye, ACh-evoked depolarization; inhibition, % at 10 µM; 3,300 tested, 43% active; AID 488960;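 active = fluorescence ratio falls more than 5 SD below the full-stimulation control mean, in both duplicate runs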;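 note: integrated fluorescence ratio of peak minus minimum over baseline after agonist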
TRPC6 act confirm: mouse TRPC6 activator confirmation; shares compounds with TRPC6 inhibitor; HEK293-TRPC6 membrane potential dye fluorescence, FDSS; activation, % at 10 µM; 2,800 tested, 11% active; AID 488961;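 active = ratio signal rise beyond 5 SD above unstimulated control wells' mean, seen in both duplicate runs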
Numbers stand for hits; - = inactive; . = no result shown; + = active, no number.

SMILES | TRPC6 inhibitor | TRPC4 inh | TRPC4 agonist | TRPC4 PAM | TRPC6 activator | HEK293 MPD ctr-2 | HEK293 MPD ctr 2-2 | TRPC4 ctr mod | TRPC4/MOR inh 2 | TRPC6 inh conf | TRPC6 act confirm | others
CC(C)CN(C(=O)c1ccc(S(=O)(=O)N2CCCC2)cc1)C1CCS(=O)(=O)C1 (stereo not given) | - | - | - | - | - | . | . | . | . | . | .
CC(C)(C)c1ccc(S(=O)(=O)N2CCC(N3CCCCC3)CC2)cc1 | - | - | - | - | 20 | 238% | - | 41% | 36% | - | 122%
CCN(CC)c1ccc(C2Nc3cccc4cccc(c34)N2)cc1 | -5.5 | - | - | - | - | - | - | - | - | - | -
CCOC(=O)C1(Cc2ccccc2)CCN(Cc2cccc3nccnc23)CC1 | - | - | - | - | - | . | . | . | . | . | .
N=c1c2c(n(Cc3ccc(F)cc3)c3c1CCC3)CCC2 | -5.8 | - | - | - | - | -192% | - | -32% | 62% | - | -
Cc1cc(Cl)ccc1C(=O)C1CCCN(C(=O)c2cnsn2)C1 (stereo not given) | -6.7 | - | - | - | - | . | . | . | . | - | . | TRPC4 spec 2=-;TRPC4 spec=26%;HEK293 MPD ctr 2-1=-;HEK293 MPD ctr-1=18%
CCOC(=O)c1c(NC(=O)COC(=O)c2cc(OC)c(OC)cc2[N+](=O)[O-])sc(C)c1C | -5.1 | - | - | - | - | - | - | - | 40% | - | -
Cc1ccc(Cl)cc1NC(=O)CCC(=O)O | - | - | - | - | - | . | . | . | . | . | .
COc1cccc(C(=O)NCCS(=O)(=O)NC2CCCC2)c1 | - | - | - | - | - | . | . | . | . | . | .
CCN(CC)c1ccc(-c2nc3cnccc3n2C)cc1 | -5.9 | - | - | - | - | -170% | - | -30% | 34% | - | -
N#CCN1CCN(CC(=O)Nc2cccc3ccccc23)CC1 | - | - | - | - | - | . | . | . | . | . | .
Cc1ccc(CNc2ccc3c(c2)ncn3C(C)(C)C)cc1 | -6.8 | - | - | 21 | - | . | . | . | . | - | - | TRPC4 spec 2=52%;TRPC4 spec=12%;HEK293 MPD ctr 2-1=240%;HEK293 MPD ctr-1=-
Cc1cc(N2CCN(C)CC2)nc2ccc(NC(=O)c3ccc(Br)o3)cc12 | -6.3 | - | - | - | - | -100% | - | - | 80% | 67% | -
COc1cc(OC)c2c(-c3ccccc3)cc(=O)oc2c1C(CCN1CCCC(C)C1)c1ccc(N(C)C)cc1 (stereo not given) | -5.9 | - | - | - | - | - | - | - | 69% | 40% | -
COc1ccc(-c2cn3cc(C)ccc3n2)cc1OC | -7.6 | - | - | - | - | . | . | . | . | - | - | TRPC4 spec 2=-;TRPC4 spec=-9.8%;HEK293 MPD ctr 2-1=-28%;HEK293 MPD ctr-1=-
COc1ccc(-c2nc3cnccn3c2Nc2ccc(C)cc2)cc1 | -6.2 | - | - | - | - | -70% | - | -16% | 84% | 61% | -
Cc1cccc[n+]1CC(=O)N1c2ccccc2Sc2ccccc21 | -11 | - | - | - | - | . | . | . | . | 93% | - | TRPC4 spec 2=-;TRPC4 spec=-;HEK293 MPD ctr 2-1=-12%;HEK293 MPD ctr-1=-
O=C(CCN1C(=O)c2ccccc2C1=O)C1=NN[C@@H]2C(=O)N(c3ccc4c(c3)OCO4)C(=O)[C@H]12 | - | - | - | - | - | . | . | . | . | . | .
CCCC[C@@H]1CNCCN1CCc1cccc(F)c1 | - | - | - | - | - | . | . | . | . | . | .
CCN1CCN(c2cc(C)c3cc(NC(=O)CCC(=O)N4CCN(c5ccccc5)CC4)ccc3n2)CC1 | - | - | - | - | - | . | . | . | . | . | .
O=C(O)C1C2CCC(C2)C1C(=O)NCCc1ccccc1 (stereo not given) | - | - | - | - | - | . | . | . | . | . | .
Clc1ccc2c(c1)C(N1CCNCC1)Cc1ccccc1S2 (stereo not given) | -5.44 | - | - | - | - | - | - | - | 74.0% | 64.0% | -
CCc1noc(C)c1C(=O)NNC(=O)COc1ccc(Br)cc1 | - | - | - | - | - | . | . | . | . | . | .
COc1ccc(CN=CC2=C(O)CNC2=O)cc1 | - | - | - | - | - | . | . | . | . | . | .
CNCCCOc1cccc(Oc2ccccc2)c1 | -5.1 | - | - | 10 | - | 100% | - | 12% | 35% | 52% | -
SMILES | TRPC6 inhibitor | TRPC4 inh | TRPC4 agonist | TRPC4 PAM | TRPC6 activator | HEK293 MPD ctr-2 | HEK293 MPD ctr 2-2 | TRPC4 ctr mod | TRPC4/MOR inh 2 | TRPC6 inh conf | TRPC6 act confirm | others
CN(C)/C=C1/C(=O)N(c2ccc([N+](=O)[O-])cc2)N=C1c1ccccc1 | - | - | - | - | - | . | . | . | . | . | .
COc1ccc(N2C(=O)C3CCCN3C2c2cc(OC)c(OC)c(OC)c2)cc1 (stereo not given) | - | - | - | - | - | . | . | . | . | . | .
Cc1ccc(NC(=O)C2CCCN(C(=O)NCc3ccccc3)C2)c(C)c1 (stereo not given) | - | - | - | - | - | . | . | . | . | . | .
N=c1sccn1CC(=O)Nc1ccccc1Oc1ccccc1 | -5.1 | -6 | - | - | - | - | - | - | 76% | - | -
COc1ccccc1/C=N/OCc1cc(C(C)=O)ccc1OC | - | - | - | - | - | . | . | . | . | . | .
COc1ccc(NC(=O)C2CCCN(S(=O)(=O)c3ccc4c(c3)CC(C)N4C(C)=O)C2)cc1 (stereo not given) | - | - | - | - | - | . | . | . | . | . | .
COc1cccc(C2c3c(C)nn(-c4ccc([N+](=O)[O-])cc4)c3N=C3C(=O)Nc4ccccc4N32)c1 (stereo not given) | -5.7 | - | - | - | - | - | - | - | 54% | - | -
C/C(Cc1ccccc1)=N\NC(=O)CNC(=O)c1ccc(Cl)cc1Cl | - | - | - | - | - | . | . | . | . | . | .
Cn1c(=O)c2sccc2n2c(CCCC(=O)NCc3ccc(F)cc3)nnc12 | - | - | - | - | - | . | . | . | . | . | .
